Reference: ChEMBL document CHEMBL3045293, “Effect of the herbicides terbuthylazine and glyphosate on photosystem II photochemistry of young olive (Olea europaea) plants” (J Agric Food Chem, 2011)

Legend:
Type in all cases: organism-based
Olea europaea [1] = experiment: Toxicity in young Olea europaea (olive) plants assessed as induction of chronic photoinhibition of photosystem II at 3 kg/ha measured 60 days post dose; settings: in vivo, 1440 h
Olea europaea [2] = experiment: Toxicity in young Olea europaea (olive) plants assessed as effect on maximum quantum efficiency of photosystem II at 3 kg/ha measured at midday 24 hr post dose; settings: in vivo
How it was run: (§1)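 Leaves of potted young olive plants; herbicide applied to the soil surface 24 h after olive-mill waste (OW) amendment; triplicate pots; untreated pots without herbicide or OW as controls. Modulated chlorophyll fluorescence (portable fluorimeter) read at 24 h, 15 days and 60 days. Light- and dark-adapted parameters taken at dawn (1–7 μmol m2 s1) and midday (1700 μmol m2 s1), after 30 min dark adaptation in leaf-clips.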

Olea europaea [3] = experiment: Toxicity in young Olea europaea (olive) plants assessed as effect on maximum quantum efficiency of photosystem II at 3 kg/ha measured 15 days post dose; settings: in vivo, 360 h; how it was run: as §1
Olea europaea [4] = experiment: Toxicity in young Olea europaea (olive) plants assessed as reduction in intracellular CO2 level at 3 kg/ha measured 15 days post dose in presence of oil Olea europaea (olive)-mill waste; settings: in vivo, 360 h
How it was run: (§2)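 Gas exchange (net photosynthetic rate, stomatal conductance, intercellular CO2) measured on young olive plants in triplicate pots. Herbicide was applied to the soil surface 24 h after OW addition, and pots without herbicide or OW served as controls. Readings were taken 24 h, 15 days and 60 days after treatment. Values are mean ± SE, n = 9, compared by Tukey test (P < 0.05).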

Olea europaea [5] = experiment: Toxicity in young Olea europaea (olive) plants assessed as induction of chronic photoinhibition of photosystem II at 3 kg/ha measured 60 days post dose in presence of oil Olea europaea (olive)-mill waste; settings: in vivo, 1440 h
Olea europaea [6] = experiment: Toxicity in young Olea europaea (olive) plants assessed as reduction in stomatal conductance at 3 kg/ha measured 60 days post dose; settings: in vivo, 1440 h; how it was run: as §2
Olea europaea [7] = experiment: Toxicity in young Olea europaea (olive) plants assessed as reduction in intracellular CO2 level at 3 kg/ha measured 60 days post dose; settings: in vivo, 1440 h; how it was run: as §2
Olea europaea [8] = experiment: Toxicity in young Olea europaea (olive) plants assessed as reduction in non-photochemical quenching photosystem II at 3 kg/ha measured 15 days post dose; settings: in vivo, 360 h; how it was run: as §1
Olea europaea [9] = experiment: Toxicity in young Olea europaea (olive) plants assessed as reduction in quantum efficiency of photosystem II at 3 kg/ha measured 15 days post dose; settings: in vivo, 360 h; how it was run: as §1
Olea europaea [10] = experiment: Toxicity in young Olea europaea (olive) plants assessed as reduction in photosynthetic rate at 3 kg/ha measured 60 days post dose in presence of oil Olea europaea (olive)-mill waste; settings: in vivo, 1440 h; how it was run: as §2
Olea europaea [11] = experiment: Toxicity in young Olea europaea (olive) plants assessed as reduction in photosynthetic rate at 3 kg/ha measured 60 days post dose; settings: in vivo, 1440 h; how it was run: as §2
Olea europaea [12] = experiment: Toxicity in young Olea europaea (olive) plants assessed as reduction in intracellular CO2 level at 3 kg/ha measured 15 days post dose; settings: in vivo, 360 h; how it was run: as §2
Olea europaea [13] = experiment: Toxicity in young Olea europaea (olive) plants assessed as reduction in photosynthetic rate at 3 kg/ha measured 15 days post dose; settings: in vivo, 360 h; how it was run: as §2
Olea europaea [14] = experiment: Toxicity in young Olea europaea (olive) plants assessed as reduction in intracellular CO2 level at 3 kg/ha measured 60 days post dose in presence of oil Olea europaea (olive)-mill waste; settings: in vivo, 1440 h; how it was run: as §2
Olea europaea [15] = experiment: Toxicity in young Olea europaea (olive) plants assessed as reduction in photosynthetic rate at 3 kg/ha measured 15 days post dose in presence of oil Olea europaea (olive)-mill waste; settings: in vivo, 360 h; how it was run: as §2
Olea europaea [16] = experiment: Toxicity in young Olea europaea (olive) plants assessed as reduction in stomatal conductance at 3 kg/ha measured 15 days post dose; settings: in vivo, 360 h; how it was run: as §2
Olea europaea [17] = experiment: Toxicity in young Olea europaea (olive) plants assessed as stomatal conductance at 3 kg/ha measured 15 days post dose in presence of oil Olea europaea (olive)-mill waste; settings: in vivo, 360 h; how it was run: as §2
Olea europaea [18] = experiment: Toxicity in young Olea europaea (olive) plants assessed as stomatal conductance at 3 kg/ha measured 60 days post dose in presence of oil Olea europaea (olive)-mill waste; settings: in vivo, 1440 h; how it was run: as §2
Olea europaea [19] = experiment: Toxicity in young Olea europaea (olive) plants assessed as reduction in non-photochemical quenching photosystem II at 3 kg/ha measured 60 days post dose; settings: in vivo, 1440 h; how it was run: as §1
Olea europaea [20] = experiment: Toxicity in young Olea europaea (olive) plants assessed as reduction in maximum quantum efficiency of photo system measured by Fv/Fm ratio 2 at 3 kg/ha measured 60 days post dose (reference value: 0.8); settings: in vivo, 1440 h; how it was run: as §1
Olea europaea [21] = experiment: Toxicity in young Olea europaea (olive) plants assessed as reduction in quantum efficiency of photosystem II at 3 kg/ha measured 60 days post dose; settings: in vivo, 1440 h; how it was run: as §1

Row | SMILES | Activity (Olea europaea [1]) | Activity (Olea europaea [2]) | Activity (Olea europaea [3]) | Activity (Olea europaea [4]) | Activity (Olea europaea [5]) | Activity (Olea europaea [6]) | Activity (Olea europaea [7]) | Activity (Olea europaea [8]) | Activity (Olea europaea [9]) | Activity (Olea europaea [10]) | Activity (Olea europaea [11]) | Activity (Olea europaea [12]) | Activity (Olea europaea [13]) | Activity (Olea europaea [14]) | Activity (Olea europaea [15]) | Activity (Olea europaea [16]) | other results
1 | O=C(O)CNCP(=O)(O)O [GLYPHOSATE] | Non-toxic | Toxic | Toxic | Toxic | Non-toxic | Non-toxic | Non-toxic | Non-toxic | Non-toxic | Non-toxic | Non-toxic | Non-toxic | Non-toxic | Non-toxic | Toxic | Non-toxic | 
2 | CCNc1nc(Cl)nc(NC(C)(C)C)n1 [Terbuthylazine] | Toxic | Toxic | Toxic | Non-toxic | Non-toxic | Non-toxic | Non-toxic | Non-toxic | Non-toxic | Non-toxic | Toxic | Toxic | Toxic | Non-toxic | Non-toxic | Toxic | Activity (Olea europaea [17]): Non-toxic; Activity (Olea europaea [18]): Non-toxic; Activity (Olea europaea [19]): Toxic; Ratio (Olea europaea [20]): 0.6; Activity (Olea europaea [21]): Toxic
